Bioassay records from PubChem.
TAAR1 ag = human TAAR1 agonism; CHO RD-HGA16 TAAR1, Fluo-8 calcium fluorescence; vehicle wells 0%, saturating PEA agonist 100%; 360,000 compounds, 0.99% hits; activation, % at 3 µM; Q96RJ0;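 active means activation above the mean activation of all test compounds in the run plus 3 SD, cut at about 38% in these data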
Target sequence (Q96RJ0 whole entry, looked up): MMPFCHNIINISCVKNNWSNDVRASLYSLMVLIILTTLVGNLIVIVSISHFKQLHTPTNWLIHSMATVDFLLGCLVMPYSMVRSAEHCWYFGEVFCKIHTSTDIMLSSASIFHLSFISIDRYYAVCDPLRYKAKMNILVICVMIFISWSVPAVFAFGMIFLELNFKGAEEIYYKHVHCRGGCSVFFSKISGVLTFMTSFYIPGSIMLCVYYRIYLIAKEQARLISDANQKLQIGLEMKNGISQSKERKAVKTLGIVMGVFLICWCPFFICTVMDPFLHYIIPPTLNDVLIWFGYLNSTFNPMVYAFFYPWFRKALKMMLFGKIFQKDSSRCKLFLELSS
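System: CHO-derived RD-HGA16 cells with stable Gα16 and human TAAR1 / Times: 17-24 h plating, Fluo-8 75 min 37 °C, 30 min RT / Technique: calcium-sensitive Fluo-8 signal, excitation 470-495, emission 515-575 nm / Measure: % activation relative to PEA EC100 response / Benchmarks: DMSO and PEA EC100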
M4 antag = blocks acetylcholine activation of human M4 receptor; inhibition, % at 3 µM; CHO-hM4 cells, ACh EC80, Fluo-8 calcium fluorescence; AID 624125; 360,000 compounds, 0.73% hits; P08173;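 active means inhibition above its plate's cutoff, the mean inhibition of sample wells plus 3 SD, cut at about 27% in these data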
CHRM4 PAM = potentiates acetylcholine response at human M4 receptor | P08173 | CHO-K1 hM4/Gqi5, Fluo-8 calcium fluorescence, ACh EC20; 0% = ACh EC20, 100% = maximal ACh | activation, % at 3 µM | 360,000 compounds, 0.4% hits | AID 624126;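 active means activation above its plate's cutoff, the mean activation of sample wells plus 3 SD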
M4 ag = CHRM4 agonism in calcium assay | activation, % at 3 µM | 360,000 compounds, 0.14% hits | CHO-K1 hM4/Gqi5, Fluo-8 calcium fluorescence; vehicle 0%, full acetylcholine response 100% | P08173;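 active means activation above the run mean over all test wells plus 3 SD, cut at about 32% in these data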;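 further: peak over basal fluorescence ratio per well then scaled between controls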
TAAR1 antag = human TAAR1 antagonism; Q96RJ0; CHO RD-HGA16 TAAR1, Fluo-8 calcium fluorescence, antagonist; inhibition, % at 3 µM; 360,000 compounds, 1.5% hits;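 active means inhibition above a per-plate cutoff, the mean inhibition of test compounds on that plate plus 3 SD, cut at about 49% in these data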
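test system = CHO RD-HGA16 cells bearing hTAAR1 | replication = singlicate | controls = DMSO-only wells and EC80 β-PEA-stimulated wells | reagent = EC80 β-phenethylamine stimulus | read-out basis = percent inhibition of PEA-evoked calcium signal, max/basal emission ratio | schedule = seeding 17-24 h prior, 75-min 37 °C, 30-min RT dye loading | signal = kinetic Fluo-8 calcium fluorescence measurement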
nonsel antag count = counter-screen for TAAR1 antagonists: nonselective antagonists; shares compounds with TAAR1 antag; counterscreen cell line, calcium fluorescence, antagonist mode; AID 651780; 2,400 compounds, 77% hits; inhibition, % at 3 µM; in the data active means inhibition above about 22%;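 further: CHO-Ga16 host cells stimulated with ATP at an EC80 level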
TAAR1 ant conf = confirmation of human TAAR1 antagonists. shares compounds with TAAR1 antag. TAAR1-expressing cells, fluorescence antagonist read-out. inhibition, % at 3 µM. 2,400 compounds, 40% hits. AID 651785; in the data active means inhibition above about 49%;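 further: CHO-Ga16 host cells challenged with agonist PEA near its EC80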
Ga16 ag counter = nonselective Ga16 agonism, counter-screen; shares compounds with TAAR1 antag; Ga16-expressing cells, calcium fluorescence, agonist counterscreen; 2,400 compounds, 18% hits; activation, % at 3 µM; AID 651953; in the data active means activation above about 12%
TAAR1 ag counter = counter-screen for human TAAR1 antagonists: TAAR1 agonists; activation, % at 3 µM; shares compounds with TAAR1 antag; hTAAR1 cell line, fluorescence activation, agonist mode; 2,400 compounds, 2% hits; in the data active means activation above about 37%;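 further: CHO cells stably expressing TAAR1 with calcium dye readout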
Numbers stand for hits; - = inactive; . = not tested or not shown. Rows were chosen to be rich in hits. Some 3% of all compounds tested hit in one or more screens of this group.

SMILES | TAAR1 ag | M4 antag | CHRM4 PAM | M4 ag | TAAR1 antag | nonsel antag count | TAAR1 ant conf | Ga16 ag counter | TAAR1 ag counter
S=C1NCCN1c1ccc(Cl)cc1 | - | . | . | . | - | . | . | . | .
Cc1ccc(-c2nc3ncccc3o2)cc1NC(=O)c1cc2ccccc2o1 | - | - | - | - | - | . | . | . | .
CN(C)CCN(C)C1CN(Cc2ccccc2)S(=O)(=O)C1 (stereo unspecified) | - | - | - | - | - | . | . | . | .
CCNC(=S)NNC(=O)c1ccc(OC)cc1 | - | - | - | - | - | . | . | . | .
FC(F)Oc1ccc(C2=Nn3c(nnc3-c3ccccc3Cl)SC2)cc1OCC1CC1 | - | - | - | - | - | . | . | . | .
COc1ccc(Nc2c(CCc3ccccc3)nc3nc(C)cc(C)n23)cc1 | - | - | - | - | - | . | . | . | .
CCOc1ccc(/C=C2\SC(=S)N(NS(=O)(=O)c3ccccc3)C2=O)cc1OC | - | - | - | - | 75 | 23 | 53 | - | -
CC(=O)c1ccccc1NC(=O)c1ccc2c(c1)NC(=O)C(C)S2 (stereo unspecified) | - | - | - | - | - | . | . | . | .
CCOC(=O)c1ccc(NC(=O)c2cccc(S(=O)(=O)N3CCOCC3)c2)cc1 | - | 38 | - | - | 62 | 34 | - | 14 | -
O=C(COC(=O)CCc1nc2ccccc2s1)Nc1nc(-c2ccccc2)cs1 | - | - | - | - | 55 | 33 | - | - | -
O=C(c1ccccc1)n1c2ccccc2c(=O)n1-c1ccccc1CCl | . | - | - | - | . | . | . | . | .
COc1ccc(CCNc2oc(COc3ccccc3F)nc2C#N)cc1 | - | - | - | - | 65 | 29 | 52 | - | -
COc1ccc2[nH]c(=O)c(CN(CC3CCCO3)S(=O)(=O)c3ccccc3F)cc2c1 (stereo unspecified) | - | - | - | - | 63.2 | 26.1 | - | - | -
COC(=O)[C@]12CCCCC=C1N(CCC1=CCCCC1)C(=O)[C@H](CC(=O)NCCc1ccccc1OC)C2 | - | - | - | - | - | . | . | . | .
COc1ccc2cc(C3=CC(=O)CC(C)(C)C3=O)ccc2c1 | - | - | - | - | 60.7 | 26.5 | - | - | -
COc1cccc(OC)c1C(=O)Oc1ccc2c(c1)O/C(=C\c1ccncc1)C2=O | - | - | - | - | 53 | 41 | 56 | - | -
CCC1(c2ccccc2)NC(=O)N(CC(=O)Nc2ccccc2C(=O)N2CCCCC2)C1=O (stereo unspecified) | - | - | - | - | - | . | . | . | .
CCOc1ccc(/C=C2\SC(=S)N(NS(=O)(=O)c3ccc(C)cc3)C2=O)cc1OC | - | - | - | - | 75 | 29 | 51 | - | -
CC1(c2ccc3c(c2)OCCO3)NC(=O)N(CC(=O)c2ccc[nH]2)C1=O (stereo unspecified) | - | - | - | - | - | . | . | . | .
CCCCNc1cccc2c1S(=O)(=O)N[C@H](Cc1ccccc1)CO2 | - | . | . | . | - | . | . | . | .
CCOCc1c(C(=O)NC2=Nc3ccccc3NC(CC)=C2C(=O)OCC)oc2ccccc12 | - | - | - | - | 60.9 | 29.7 | 55.4 | - | -
COc1ccc2[nH]c(=O)c(CN(CC3CCCO3)C(=O)Nc3ccc(F)cc3)cc2c1 (stereo unspecified) | - | - | - | - | 80.8 | 51.6 | 66.1 | 16.2 | -
COc1ccc(Cl)cc1Cn1c(C)c(C(=O)NCc2ccc3c(c2)OCCO3)sc1=O | - | - | - | - | 56.1 | 22.9 | - | - | -
CCNC(=O)N1CCN(c2ccc(N3CCN(C(=O)NCC)[C@@H](C)C3)c(C)c2)[C@@H](C)C1 | - | . | . | . | - | . | . | . | .
CCOc1cc(/C=C(/C#N)c2nc3ccccc3[nH]2)ccc1Oc1ccc([N+](=O)[O-])cn1 | - | - | - | - | 64.6 | 54.2 | 65.6 | - | -
SMILES | TAAR1 ag | M4 antag | CHRM4 PAM | M4 ag | TAAR1 antag | nonsel antag count | TAAR1 ant conf | Ga16 ag counter | TAAR1 ag counter
O=C(Nc1cccc(Cl)c1)N(Cc1nc2ccccc2c(=O)[nH]1)Cc1cccs1 | - | - | - | - | 51 | 30 | - | - | -
O=C(C1CCCO1)N1CCN(C(c2ccccc2)c2ccccc2)CC1 (stereo unspecified) | - | - | - | - | - | . | . | . | .
COCCCNCCCOc1ccc(C(C)(C)c2ccccc2)cc1 | - | - | - | - | - | . | . | . | .
COc1ccccc1NC(=O)Nc1ccc(NC(=O)c2ccccc2O)cc1 | - | - | - | - | 61 | 39 | - | - | -
CCOC(=O)c1cccc(NC(=O)c2ccc3c(c2)C(=O)N(CC2CCCO2)C3=O)c1 (stereo unspecified) | - | - | - | - | 68 | 24 | - | - | -
COC(=O)c1ccc(COc2ccc(/C=C(\C#N)c3nc4ccccc4[nH]3)cc2OC)o1 | - | - | - | - | 60.6 | 32.2 | - | - | -
Cc1onc(-c2c(Cl)cccc2Cl)c1C(=O)N1CCCc2ccccc21 | - | - | - | - | - | . | . | . | .
O=C(c1cc(-c2ccncc2)nc2ccccc12)N1CCN(S(=O)(=O)/C=C/c2ccccc2)CC1 | - | - | - | - | 69.6 | 28.8 | - | - | -
C[C@@H]1COC(=O)[C@H](NC(=O)OCC2c3ccccc3-c3ccccc32)C/C=C\C[C@@H](CC(=O)N(CCO)Cc2ccccc2)C(=O)N1 | . | - | - | - | . | . | . | . | .
COc1ccccc1NC(=O)Nc1nc(CC(=O)N2CCN(c3ccc(F)cc3)CC2)cs1 | - | - | - | - | 72 | 46 | 57 | 13 | -
Cc1nn(C)cc1C(C(=O)NC1CCCCC1)N(C(=O)Cc1cccs1)c1ccc(Cl)cc1 (stereo unspecified) | - | - | - | - | 61.1 | 29.7 | 53.5 | 13.3 | -
O=C(CNc1cc([N+](=O)[O-])ccc1NCCO)Nc1cccc(S(=O)(=O)N2CCCCC2)c1 | - | - | - | - | - | . | . | . | .
OC(c1cccc(Cl)c1)c1nc(-c2cc3ccccc3o2)cs1 (stereo unspecified) | - | - | - | - | 61 | 36 | 49 | - | -
CCC(=O)N(CCc1ccccc1C)Cc1cc2ccc(C)cc2[nH]c1=O | - | - | - | - | 60.4 | 28.5 | 49.2 | - | -
Nc1ccn([C@@H]2O[C@H](C(=O)N[C@H](Cc3ccccc3)C(=O)N3CCN(CC(=O)N4CCCC4)CC3)[C@@H](O)[C@H]2O)c(=O)n1 | - | . | . | . | - | . | . | . | .
COc1ccc(/C=C(\C#N)C(=O)c2c(C)[nH]c3ccccc23)cc1OC | - | - | - | - | 58.8 | - | - | - | -
